Assay results reported in PMC10951978 (RSC Advances, 2024).
Read-outs that look alike come from different tables or passages of the source.

What was measured:
[1] = tested on: K562; experiment: CCK8 antiproliferative assay, K562; type: cell-based, human; conditions: read-out: Antiproliferative activity (IC50/μM) K562
[2] = tested on: MV411; experiment: CCK8 antiproliferative assay, MV411; type: cell-based, human; conditions: read-out: Antiproliferative activity (IC50/μM) MV411; MV411, CCK8, 48 h, means ± SD, n = 3
[3] = tested on: KU812; experiment: CCK8 antiproliferative assay, KU812; type: cell-based, human; conditions: read-out: Antiproliferative activity (IC50/μM) KU812
[4] = tested on: Kasumi-1; experiment: CCK8 antiproliferative assay, Kasumi-1; type: cell-based, human; conditions: read-out: Antiproliferative activity (IC50/μM) Kasumi-1; Kasumi-1, CCK8, 48 h, means ± SD, n = 3
[5] = tested on: CCRF-CEM; experiment: CCK8 antiproliferative assay, CCRF-CEM; type: cell-based, human; conditions: read-out: Antiproliferative activity (IC50/μM) CCRF-CEM, CCK8, 48 h, means ± SD, n = 3
[6] = target: HDAC1 (Homo sapiens, UniProt Q13547); experiment: HDAC isoform inhibitory activity; type: biochemical
[7] = target: HDAC2 (Homo sapiens, UniProt Q92769); experiment: HDAC isoform inhibitory activity; type: biochemical
[8] = target: HDAC3 (Homo sapiens, UniProt O15379); experiment: HDAC isoform inhibitory activity; type: biochemical
[9] = target: T1, HDAC10 (Homo sapiens, UniProt Q969S8); experiment: HDAC isoform inhibitory activity; type: biochemical
T1 sequence (Q969S8 1-669): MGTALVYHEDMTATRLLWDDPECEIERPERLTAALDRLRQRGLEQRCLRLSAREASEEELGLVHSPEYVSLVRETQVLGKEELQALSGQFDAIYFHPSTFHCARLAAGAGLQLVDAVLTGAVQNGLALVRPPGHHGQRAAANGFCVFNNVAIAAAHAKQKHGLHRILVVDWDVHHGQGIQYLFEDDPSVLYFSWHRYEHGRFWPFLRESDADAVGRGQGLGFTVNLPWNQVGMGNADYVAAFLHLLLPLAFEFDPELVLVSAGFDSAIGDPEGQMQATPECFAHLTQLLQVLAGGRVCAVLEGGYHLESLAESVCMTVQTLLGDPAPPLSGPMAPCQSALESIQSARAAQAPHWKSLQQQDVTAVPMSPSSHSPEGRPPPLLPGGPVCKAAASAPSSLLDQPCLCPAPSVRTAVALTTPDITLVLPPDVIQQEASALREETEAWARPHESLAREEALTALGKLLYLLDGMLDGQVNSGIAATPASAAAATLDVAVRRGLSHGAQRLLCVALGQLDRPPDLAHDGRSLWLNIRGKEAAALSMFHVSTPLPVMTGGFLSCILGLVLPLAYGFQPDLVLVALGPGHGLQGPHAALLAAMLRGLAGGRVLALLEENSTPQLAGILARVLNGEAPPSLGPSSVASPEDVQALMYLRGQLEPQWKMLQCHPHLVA

[10] = tested on: MV411 cells; experiment: Annexin V-FITC/PI apoptosis assay by flow cytometry; type: cell-based, human; conditions: 48 hours
Procedure, shortened: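 MV411 cells seeded at 5 × 10^5 per well and held 24 h at 37 °C, 5% CO2. Test compound was then added at 0, 0.25, 0.5 and 1.0 μM for a further 48 h. Cells were harvested, washed in annexin-binding buffer, stained with annexin V-FITC and PI for 15 min at 37 °C, and analysed by flow cytometry.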

[11] = tested on: acetylated H3; experiment: Western blotting of H3 and acetylated H3; type: cell-based, human; conditions: MV411, 0.25, 0.5 and 1.0 μM, 48 hours
[12] = K562, CCK8, 48 h, means ± SD, n = 3
[13] = KU812, CCK8, 48 h, means ± SD, n = 3

Chain of HDAC1 (Q13547 whole entry, canonical isoform): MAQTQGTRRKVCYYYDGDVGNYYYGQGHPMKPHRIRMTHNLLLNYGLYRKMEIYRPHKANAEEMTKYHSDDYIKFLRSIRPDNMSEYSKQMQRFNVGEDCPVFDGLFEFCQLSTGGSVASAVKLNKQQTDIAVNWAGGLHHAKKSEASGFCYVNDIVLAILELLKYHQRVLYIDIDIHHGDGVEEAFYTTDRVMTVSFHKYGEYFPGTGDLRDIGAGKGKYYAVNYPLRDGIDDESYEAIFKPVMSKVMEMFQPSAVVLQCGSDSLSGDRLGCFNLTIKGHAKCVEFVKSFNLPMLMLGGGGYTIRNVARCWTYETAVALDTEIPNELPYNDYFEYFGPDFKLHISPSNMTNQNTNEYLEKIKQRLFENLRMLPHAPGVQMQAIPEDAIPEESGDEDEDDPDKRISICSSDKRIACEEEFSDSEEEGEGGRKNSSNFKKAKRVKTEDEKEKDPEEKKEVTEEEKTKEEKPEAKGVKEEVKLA
Chain of HDAC3 (O15379 whole entry, canonical isoform): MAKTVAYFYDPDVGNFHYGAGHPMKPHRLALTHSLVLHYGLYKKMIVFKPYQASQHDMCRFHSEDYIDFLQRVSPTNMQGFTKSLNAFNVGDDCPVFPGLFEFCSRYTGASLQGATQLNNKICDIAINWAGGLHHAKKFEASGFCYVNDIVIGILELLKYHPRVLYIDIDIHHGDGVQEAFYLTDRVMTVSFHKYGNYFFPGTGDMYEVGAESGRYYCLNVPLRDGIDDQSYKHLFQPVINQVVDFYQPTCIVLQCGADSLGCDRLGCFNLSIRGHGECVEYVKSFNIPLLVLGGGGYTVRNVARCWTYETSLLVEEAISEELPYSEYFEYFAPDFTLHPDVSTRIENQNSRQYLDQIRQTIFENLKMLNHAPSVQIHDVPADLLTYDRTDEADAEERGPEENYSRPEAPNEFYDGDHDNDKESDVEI
Chain of HDAC3 (Q9Y618 395-489 partner limits assumed): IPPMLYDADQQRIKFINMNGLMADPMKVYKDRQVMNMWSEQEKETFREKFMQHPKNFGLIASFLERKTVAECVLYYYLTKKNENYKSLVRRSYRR
Chain of HDAC2 (Q92769 whole entry, canonical isoform): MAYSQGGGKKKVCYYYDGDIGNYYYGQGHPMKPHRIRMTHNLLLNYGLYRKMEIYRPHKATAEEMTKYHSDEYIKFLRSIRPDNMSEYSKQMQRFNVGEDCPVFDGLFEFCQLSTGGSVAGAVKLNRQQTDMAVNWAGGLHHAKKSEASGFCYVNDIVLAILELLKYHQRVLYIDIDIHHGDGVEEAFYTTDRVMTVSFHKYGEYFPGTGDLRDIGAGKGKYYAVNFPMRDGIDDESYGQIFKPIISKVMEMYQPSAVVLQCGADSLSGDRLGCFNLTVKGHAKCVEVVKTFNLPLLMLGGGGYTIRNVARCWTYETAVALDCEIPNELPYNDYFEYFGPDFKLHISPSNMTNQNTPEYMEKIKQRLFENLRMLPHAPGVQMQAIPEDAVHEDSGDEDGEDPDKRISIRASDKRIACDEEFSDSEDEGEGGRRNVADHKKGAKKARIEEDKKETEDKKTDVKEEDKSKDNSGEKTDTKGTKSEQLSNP

Compound	IC50 ([1]; Homo sapiens, K562, 48 h)	IC50 ([3]; Homo sapiens, KU812, 48 h)	other results
4-(2-(4-(((3R,4R)-4-(3,4-Dimethoxybenzyl)-2-oxotetrahydrofuran-3-yl)methyl)-2-methoxyphenoxy)acetamido)-N-hydroxybenzamide [B6]			IC50 [1, 12]: > 5 µM; IC50 [2]: > 5 µM; IC50 [3, 13]: > 5 µM; IC50 [4]: > 5 µM; IC50 [5]: > 5 µM
4-(4-(((3R,4R)-4-(3,4-Dimethoxybenzyl)-2-oxotetrahydrofuran-3-yl)methyl)-2-methoxyphenoxy)-N-hydroxypentanamide [A1]			IC50 [1, 12]: > 5 µM; IC50 [2]: > 5 µM; IC50 [3, 13]: > 5 µM; IC50 [4]: > 5 µM; IC50 [5]: > 5 µM
COc1ccc(C[C@H]2COC(=O)[C@@H]2Cc2ccc(OCCCCC(=O)NO)c(OC)c2)cc1OC [A2, 5-(4-(((3R,4R)-4-(3,4-Dimethoxybenzyl)-2-oxotetrahydrofuran-3-yl)methyl)-2-methoxyphenoxy)-N-hydroxypentanamide]	> 5 µM	> 5 µM	
COc1ccc(C[C@H]2COC(=O)[C@@H]2Cc2ccc(OCC(=O)N3CCC(C(=O)NO)CC3)c(OC)c2)cc1OC [A8, 1-(2-(4-(((3R,4R)-4-(3,4-Dimethoxybenzyl)-2-oxotetrahydrofuran-3-yl)methyl)-2-methoxyphenoxy)acetyl)-N-hydroxypiperidine-4-carboxamide]	> 5 µM	> 5 µM	
COc1ccc(C[C@H]2COC(=O)[C@@H]2Cc2ccc(OCc3cn(CC(=O)NO)nn3)c(OC)c2)cc1OC [A10, 2-(4-((4-(((3R,4R)-4-(3,4-Dimethoxybenzyl)-2-oxotetrahydrofuran-3-yl)methyl)-2-methoxyphenoxy)methyl)-1H-1,2,3-triazol-1-yl)-N-hydroxyacetamide]	> 5 µM	> 5 µM	
COc1ccc(C[C@H]2COC(=O)[C@@H]2Cc2ccc(OCC(=O)NCC(=O)Nc3ccccc3N)c(OC)c2)cc1OC [B1, N-(2-Aminophenyl)-2-(2-(4-(((3R,4R)-4-(3,4-dimethoxybenzyl)-2-oxotetrahydrofuran-3-yl)methyl)-2-methoxyphenoxy)acetamido)acetamide]	> 5 µM	> 5 µM	
COc1ccc(C[C@H]2COC(=O)[C@@H]2Cc2ccc(OCC(=O)NCCC(=O)Nc3ccccc3N)c(OC)c2)cc1OC [B2, N-(2-Aminophenyl)-3-(2-(4-(((3R,4R)-4-(3,4-dimethoxybenzyl)-2-oxotetrahydrofuran-3-yl)methyl)-2-methoxyphenoxy)acetamido)propanamide]	> 5 µM	> 5 µM	
COc1ccc(C[C@H]2COC(=O)[C@@H]2Cc2ccc(OCC(=O)NCCCCC(=O)Nc3ccccc3N)c(OC)c2)cc1OC [B4, N-(2-Aminophenyl)-5-(2-(4-(((3R,4R)-4-(3,4-dimethoxybenzyl)-2-oxotetrahydrofuran-3-yl)methyl)-2-methoxyphenoxy)acetamido)pentanamide]	> 5 µM	> 5 µM	
COc1ccc(C[C@H]2COC(=O)[C@@H]2Cc2ccc(OCc3cn(CC(=O)Nc4ccccc4N)nn3)c(OC)c2)cc1OC [B8, N-(2-Aminophenyl)-2-(4-((4-(((3R,4R)-4-(3,4-dimethoxybenzyl)-2-oxotetrahydrofuran-3-yl)methyl)-2-methoxyphenoxy)methyl)-1H-1,2,3-triazol-1-yl)acetamide]	> 5 µM	> 5 µM	
N-(2-Aminophenyl)-5-(2-(4-(((3R,4R)-4-(3,4-dimethoxybenzyl)-2-oxotetrahydrofuran-3-yl)methyl)-2-methoxyphenoxy)acetamido)pentanamide [B5]			IC50 [1, 12]: > 5 µM; IC50 [2]: > 5 µM; IC50 [3, 13]: > 5 µM; IC50 [4]: > 5 µM; IC50 [5]: > 5 µM

Now from value to compound, other results behind:

IC50 ([1]; Homo sapiens, K562, 48 h)	Compound	IC50 ([3]; Homo sapiens, KU812, 48 h)	other results
2.12 ± 0.12 µM	COc1ccc(C[C@H]2COC(=O)[C@@H]2Cc2ccc(OCCCCCC(=O)NO)c(OC)c2)cc1OC [A3, 6-(4-(((3R,4R)-4-(3,4-Dimethoxybenzyl)-2-oxotetrahydrofuran-3-yl)methyl)-2-methoxyphenoxy)-N-hydroxyhexanamide]	3.88 ± 1.06 µM	
1.19 ± 0.25 µM	COc1ccc(C[C@H]2COC(=O)[C@@H]2Cc2ccc(OCCCCCCC(=O)NO)c(OC)c2)cc1OC [A4, 7-(4-(((3R,4R)-4-(3,4-Dimethoxybenzyl)-2-oxotetrahydrofuran-3-yl)methyl)-2-methoxyphenoxy)-N-hydroxyheptanamide]	1.41 ± 0.75 µM	
24.2 ± 3.12 µM	COc1cc(C[C@H]2C(=O)OC[C@@H]2Cc2ccc(OC)c(OC)c2)ccc1O [Arctigenin, reference compound]	> 30 µM	IC50 [2]: 4.27 ± 1.68 µM
1.96 ± 0.19 µM	COc1ccc(C[C@H]2COC(=O)[C@@H]2Cc2ccc(OCC(=O)Nc3ccc(C(=O)Nc4ccccc4N)cc3)c(OC)c2)cc1OC [B7, N-(2-Aminophenyl)-4-(2-(4-(((3R,4R)-4-(3,4-dimethoxybenzyl)-2-oxotetrahydrofuran-3-yl)methyl)-2-methoxyphenoxy)acetamido)benzamide]	2.09 ± 0.31 µM	IC50 [6]: 0.261 µM; IC50 [7]: 0.131 µM; IC50 [8]: 0.299 µM; IC50 [9]: 1.75 µM; overall proportion of apoptotic cells (Q1-UR + Q1-LR) ([10]; MV411, 0.5 μM): 37.90%; overall proportion of apoptotic cells (Q1-UR + Q1-LR) ([10]; MV411, 1.0 μM): 77.00%; overall proportion of apoptotic cells (Q1-UR + Q1-LR) ([10]; MV411, lowest concentration (printed 0.25 μM and 0.1 μM)): 21.84%; level of acetylated H3 (western blot) [11]: significantly increased the level of acetylated H3
2.68 ± 0.65 µM	Nc1cc(F)ccc1NC(=O)c1ccc(CNC(=O)/C=C/c2cccnc2)cc1 [Tucidinostat, tucidinostat, reference compound]	4.26 ± 0.48 µM	
